Results from ChEMBL document CHEMBL5126676, “Identification of Inhibitors of the Schistosoma mansoni VKR2 Kinase Domain” (ACS Med Chem Lett, 2022).
Calls of active or inactive are those of the source. The calls are words filed in the database; no cut-off is given here.

Assays:
[1] = biological target: T1, Venus kinase receptor 2 (Schistosoma mansoni, UniProt D5JEH1); test: Binding affinity to Schistosoma mansoni N-terminal His6-tagged full-length VKR2 kinase domain expressed in baculovirus infected Sf9 insect cells in presence of ATPgammaS by SPR analysis
[2] = system: Schistosoma mansoni; test: Antischistosomal activity against adult Schistosoma mansoni assessed as reduction in worm motility at 10 uM measured after 2 hrs by inverted microscopy; format: functional, organism-based
In short: (§1)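 Adult S. mansoni worms exposed ex vivo to 10 μM compound. Observed at 2, 5 and 24 h and scored with an observation-based severity system. Descriptors recorded: degenerating, uncoordinated, slow, on sides (no adherence to the well floor by oral or ventral sucker), and tegument blebs. Three to five biological singleton assays.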

[3] = system: Schistosoma mansoni; test: Antischistosomal activity against adult Schistosoma mansoni assessed as loss of worm ability to adhere to well floor at 10 uM measured after 2 hrs by inverted microscopy; format: functional, organism-based; in short: as §1
[4] = system: Schistosoma mansoni; test: Antischistosomal activity against adult Schistosoma mansoni assessed as worm degeneration at 10 uM measured after 24 hrs by inverted microscopy; format: functional, organism-based; in short: as §1
[5] = system: Schistosoma mansoni; test: Antischistosomal activity against adult Schistosoma mansoni assessed as damage to the tegument by measuring blebbing at 10 uM measured after 24 hrs by inverted microscopy; format: functional, organism-based; in short: as §1
[6] = system: Schistosoma mansoni; test: Antischistosomal activity against adult Schistosoma mansoni assessed as damage to the tegument by measuring bubbling at 10 uM measured after 24 hrs by inverted microscopy; format: functional, organism-based; in short: as §1
[7] = system: Schistosoma mansoni; test: Antischistosomal activity against adult Schistosoma mansoni assessed as reduction in worm motility at 10 uM by worm assay; format: functional, organism-based; details: time 2-24 hrs, TDE = time-dependent effect
In short: (§2)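 Ex vivo adult S. mansoni were incubated with 10 μM compound. Average worm motility per well was recorded by WormAssay over time at 2, 5 and 24 h. Three to five biological assays. Significance was tested by two-tailed Student's t-test.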

[8] = biological target: T1, Venus kinase receptor 2; test: Inhibition of Schistosoma mansoni N-terminal His6-tagged full-length VKR2 kinase domain expressed in baculovirus infected Sf9 insect cells assessed as reduction in autophosphorylation measured after 30 mins in presence of ATP by ADP-glo kinase assay
In short: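 Autophosphorylation of the SmVKR2 kinase domain, used as the read-out because no substrate is known, with 10 μM ATP. Concentration–response curves were run in triplicate, and IC50 was fitted from them; the paper plots mean ± SD.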

[9] = system: Schistosoma mansoni; test: Antischistosomal activity against adult Schistosoma mansoni assessed as reduction in worm movement at 10 uM measured after 2 to 24 hrs by inverted microscopy; format: functional, organism-based; details: time 2-24 hrs; in short: as §1
[10] = system: Schistosoma mansoni; test: Antischistosomal activity against adult Schistosoma mansoni assessed as reduction in worm motility at 10 uM measured after 2 to 24 hrs by worm assay; format: functional, organism-based; details: time 2-24 hrs; in short: as §2

T1 sequence (D5JEH1 whole entry, the tested form may be a part): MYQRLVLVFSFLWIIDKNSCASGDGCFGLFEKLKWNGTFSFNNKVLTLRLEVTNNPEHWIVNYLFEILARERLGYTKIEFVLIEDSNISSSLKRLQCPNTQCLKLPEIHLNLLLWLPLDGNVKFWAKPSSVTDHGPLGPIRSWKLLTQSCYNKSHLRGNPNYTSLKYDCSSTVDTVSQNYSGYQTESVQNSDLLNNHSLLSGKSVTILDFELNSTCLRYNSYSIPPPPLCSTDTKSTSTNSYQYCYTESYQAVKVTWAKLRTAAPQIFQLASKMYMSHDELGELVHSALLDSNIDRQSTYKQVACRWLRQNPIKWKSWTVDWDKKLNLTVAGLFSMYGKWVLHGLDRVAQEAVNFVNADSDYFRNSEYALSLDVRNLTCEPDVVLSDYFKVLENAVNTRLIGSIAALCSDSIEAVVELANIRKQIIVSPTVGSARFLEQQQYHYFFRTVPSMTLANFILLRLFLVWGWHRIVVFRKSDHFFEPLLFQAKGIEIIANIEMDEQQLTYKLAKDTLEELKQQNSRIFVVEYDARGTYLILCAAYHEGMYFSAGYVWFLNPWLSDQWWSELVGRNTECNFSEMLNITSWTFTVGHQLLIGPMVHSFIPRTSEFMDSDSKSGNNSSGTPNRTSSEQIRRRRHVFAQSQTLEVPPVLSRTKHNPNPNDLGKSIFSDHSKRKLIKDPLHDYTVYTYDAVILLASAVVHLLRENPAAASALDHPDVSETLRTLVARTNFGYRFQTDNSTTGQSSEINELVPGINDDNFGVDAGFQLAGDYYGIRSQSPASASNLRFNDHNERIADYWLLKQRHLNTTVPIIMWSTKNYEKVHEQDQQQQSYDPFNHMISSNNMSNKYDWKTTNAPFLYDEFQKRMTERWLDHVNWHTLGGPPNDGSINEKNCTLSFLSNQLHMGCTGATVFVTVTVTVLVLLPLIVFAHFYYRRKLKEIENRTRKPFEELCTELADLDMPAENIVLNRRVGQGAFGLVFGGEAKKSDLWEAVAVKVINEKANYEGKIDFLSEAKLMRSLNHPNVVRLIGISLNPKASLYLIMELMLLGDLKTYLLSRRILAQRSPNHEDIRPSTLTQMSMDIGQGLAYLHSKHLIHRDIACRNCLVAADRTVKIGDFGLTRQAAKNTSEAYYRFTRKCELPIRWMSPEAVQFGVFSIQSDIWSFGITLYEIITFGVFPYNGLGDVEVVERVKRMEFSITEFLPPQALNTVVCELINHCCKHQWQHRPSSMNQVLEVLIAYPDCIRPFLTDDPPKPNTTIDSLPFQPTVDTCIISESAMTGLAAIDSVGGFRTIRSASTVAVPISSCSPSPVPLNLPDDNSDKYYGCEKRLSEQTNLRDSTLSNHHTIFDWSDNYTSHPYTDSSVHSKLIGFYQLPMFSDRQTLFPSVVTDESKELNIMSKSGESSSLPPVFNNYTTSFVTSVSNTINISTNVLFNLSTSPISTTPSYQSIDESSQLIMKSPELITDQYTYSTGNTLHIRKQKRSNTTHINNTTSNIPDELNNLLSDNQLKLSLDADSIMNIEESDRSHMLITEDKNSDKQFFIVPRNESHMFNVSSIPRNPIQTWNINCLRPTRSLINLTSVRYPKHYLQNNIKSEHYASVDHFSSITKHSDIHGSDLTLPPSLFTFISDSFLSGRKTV

Compound: Nc1nc(N)c2nc(-c3ccccc3)[nH]c2n1
- Kd [1]: 82 µM

Compound: CN(C)CCNS(=O)(=O)c1ccc(-c2ccnc3[nH]ccc23)cc1
- Kd [1]: 8.2 µM

Compound: CC(C)Oc1ccc2c(-c3ccnc(Nc4ccc(N5CCN(C)CC5)cc4)n3)cnn2n1
- Kd [1]: 3.4 µM
- Activity [2]: Active
- Activity [3]: Active
- Activity [4]: Active
- Activity [5]: Active
- Activity [6]: Active
- Activity [7]: Tde
- IC50 [8]: 20.1 µM

Compound: CS(=O)(=O)Nc1ccc(-c2ccnc3[nH]ccc23)cc1
- Kd [1]: 7.8 µM

Compound: CNC(=O)c1ccccc1Nc1nc(Nc2cccc(CS(C)(=O)=O)c2)ncc1C
- Kd [1]: 0.44 µM
- IC50 [8]: 6.47 µM

Compound: Cc1cccc(Nc2nc(N[C@H]3CCCC[C@H]3N)ncc2C(N)=O)c1
- Kd [1]: 1.96 µM
- Activity [9]: Active
- Activity [10]: Active
- IC50 [8]: 5.69 µM

Compound: Nc1n[nH]c2cnc(-c3ccccc3)cc12
- Kd [1]: 47 µM

Compound: NC(=O)Nc1sc(-c2ccc(F)cc2)cc1C(N)=O
- Kd [1]: 16 µM

Compound: Cc1n[nH]c2cc(Nc3ccnc(Nc4cccc(CN5CCOCC5)c4)n3)ccc12
- Kd [1]: 39 µM

Compound: O=C(Nc1n[nH]c2cnc(-c3ccc(O)cc3)cc12)C1CC1
- Kd [1]: 170 µM
- Activity [9]: Active
- Activity [10]: Active

Compound: Cc1cccc(Nc2nc(NCCN)ncc2C(N)=O)c1
- Kd [1]: 4.5 µM

Compound: NCCNS(=O)(=O)c1ccc(-c2ccnc3[nH]ccc23)cc1
- Kd [1]: 2.53 µM
